The source of these data is ChEMBL document CHEMBL1938374, “Synthesis and biological characterization of 3-substituted-1H-indoles as ligands of GluN2B-containing N-methyl-D-aspartate receptors” (J Med Chem, 2011).

Activity calls are given as the source filed them. The rule behind the calls is not given here.

Assay [1] concerns Mus musculus. Put plainly: Anticonvulsant activity in DBA/2 mouse assessed as inhibition of audiogenic clonic seizures administered as ip, 30 mins prior to auditory stimulation measured for 60 secs. Format: functional. The conditions noted are these: DBA/2, ip. In a few lines:
(§1)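 Seizure ED50 values, in μmol/kg, were computed by the Litchfield and Wilcoxon method. At least 32 animals went into each ED50, and 95% confidence limits are reported.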

Assay [2] deals with Glutamate receptor ionotropic, NMDA 2B (Rattus norvegicus) (UniProt Q00960). Nature of the assay: Displacement of [3H]ifenprodil from GluN2B/NMDA in Wistar rat cerebral cortex at 10 uM after 120 mins by scintillation counting. The class given is tissue-based. A general note: In a radioligand displacement assay an active substance lowers the binding of a labelled ligand.
In assay [3] the test system is Mus musculus. Nature of the assay: Anticonvulsant activity in DBA/2 mouse assessed as inhibition of audiogenic tonic seizures administered as ip, 30 mins prior to auditory stimulation measured for 60 secs. The class given is functional. The conditions noted are these: DBA/2, ip. In a few lines: as §1
In assay [4] the target is Glutamate receptor ionotropic, NMDA 2B (Mus musculus) (UniProt Q01097). Put plainly: Antagonist activity at GluN2B/NMDA in FVB mouse CA1 pyramidal neurons assessed as reduction in NMDA-mediated inward current at 10 uM measured for 5 mins by whole-cell patch clamp assay in presence of glycine and tetrodotoxin. The class given is functional, cell-based. The conditions noted are these: Pyramidal neuron. (In patch-clamp work, channel activity is measured electrically.)

Assay [5] in a line: Displacement of [3H]DTG from sigma 2 receptor after 120 mins by liquid scintillation counting in presence of (+)-SKF10,047.
Assay [6] concerns the target Glutamate receptor ionotropic, NMDA 2B (Rattus norvegicus, UniProt Q00960). Put plainly: Displacement of [3H]ifenprodil from GluN2B/NMDA in Wistar rat cerebral cortex after 120 mins by scintillation counting. Format: tissue-based.
The target in assay [7] is Sigma non-opioid intracellular receptor 1 (Cavia porcellus, UniProt Q60492). Nature of the assay: Displacement of [3H](+)pentazocine from sigma 1 receptor in guinea pig brain membrane after 150 mins by liquid scintillation counting. The class given is cell membranes.
Chain of Sigma non-opioid intracellular receptor 1 (Q60492 whole entry): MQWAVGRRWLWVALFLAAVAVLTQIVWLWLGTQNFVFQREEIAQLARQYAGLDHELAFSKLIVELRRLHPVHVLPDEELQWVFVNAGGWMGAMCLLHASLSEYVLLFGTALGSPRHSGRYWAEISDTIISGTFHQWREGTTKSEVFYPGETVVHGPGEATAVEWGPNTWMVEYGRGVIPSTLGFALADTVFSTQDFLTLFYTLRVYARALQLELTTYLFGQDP

Chain of Glutamate receptor ionotropic, NMDA 2B (Rattus norvegicus) (Q00960 27-1482 limits assumed): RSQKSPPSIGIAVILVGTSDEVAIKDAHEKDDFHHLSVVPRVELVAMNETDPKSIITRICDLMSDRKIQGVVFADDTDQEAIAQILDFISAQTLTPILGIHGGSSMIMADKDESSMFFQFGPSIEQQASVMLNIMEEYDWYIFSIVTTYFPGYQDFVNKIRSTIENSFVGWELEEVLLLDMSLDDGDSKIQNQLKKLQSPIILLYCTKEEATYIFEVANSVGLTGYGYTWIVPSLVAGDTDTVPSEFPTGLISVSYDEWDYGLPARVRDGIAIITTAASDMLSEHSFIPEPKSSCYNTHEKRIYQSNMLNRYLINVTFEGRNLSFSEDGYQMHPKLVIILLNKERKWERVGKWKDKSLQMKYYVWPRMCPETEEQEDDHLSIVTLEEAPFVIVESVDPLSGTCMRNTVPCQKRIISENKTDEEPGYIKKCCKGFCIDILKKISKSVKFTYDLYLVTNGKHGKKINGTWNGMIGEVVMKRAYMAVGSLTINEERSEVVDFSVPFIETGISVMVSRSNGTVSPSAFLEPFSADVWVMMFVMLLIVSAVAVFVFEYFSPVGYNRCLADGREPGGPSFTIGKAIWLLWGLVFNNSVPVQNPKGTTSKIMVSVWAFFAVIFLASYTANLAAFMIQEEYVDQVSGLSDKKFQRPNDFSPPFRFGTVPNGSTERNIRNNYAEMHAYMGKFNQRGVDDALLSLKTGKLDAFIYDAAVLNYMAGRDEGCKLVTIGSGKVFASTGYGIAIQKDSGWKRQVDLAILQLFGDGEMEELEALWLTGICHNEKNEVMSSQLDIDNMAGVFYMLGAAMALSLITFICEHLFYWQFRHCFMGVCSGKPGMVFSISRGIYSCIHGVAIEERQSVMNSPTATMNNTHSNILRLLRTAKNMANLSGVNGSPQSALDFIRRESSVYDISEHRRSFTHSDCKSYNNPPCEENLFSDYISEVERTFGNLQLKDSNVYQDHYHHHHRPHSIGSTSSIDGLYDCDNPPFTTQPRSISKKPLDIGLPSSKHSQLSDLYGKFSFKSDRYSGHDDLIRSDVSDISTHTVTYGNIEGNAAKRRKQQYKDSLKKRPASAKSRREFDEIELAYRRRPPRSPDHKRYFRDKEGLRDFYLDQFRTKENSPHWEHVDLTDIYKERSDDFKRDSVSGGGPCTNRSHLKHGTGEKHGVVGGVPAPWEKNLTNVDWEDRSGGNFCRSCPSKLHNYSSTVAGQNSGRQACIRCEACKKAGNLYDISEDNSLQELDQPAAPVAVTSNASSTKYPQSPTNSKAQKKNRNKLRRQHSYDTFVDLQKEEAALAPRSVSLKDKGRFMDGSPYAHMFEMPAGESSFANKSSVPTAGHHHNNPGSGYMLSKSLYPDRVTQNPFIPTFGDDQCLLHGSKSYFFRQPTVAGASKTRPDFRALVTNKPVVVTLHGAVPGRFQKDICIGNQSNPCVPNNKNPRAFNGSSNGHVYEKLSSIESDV
Chain of Glutamate receptor ionotropic, NMDA 2B (Q00960 whole entry): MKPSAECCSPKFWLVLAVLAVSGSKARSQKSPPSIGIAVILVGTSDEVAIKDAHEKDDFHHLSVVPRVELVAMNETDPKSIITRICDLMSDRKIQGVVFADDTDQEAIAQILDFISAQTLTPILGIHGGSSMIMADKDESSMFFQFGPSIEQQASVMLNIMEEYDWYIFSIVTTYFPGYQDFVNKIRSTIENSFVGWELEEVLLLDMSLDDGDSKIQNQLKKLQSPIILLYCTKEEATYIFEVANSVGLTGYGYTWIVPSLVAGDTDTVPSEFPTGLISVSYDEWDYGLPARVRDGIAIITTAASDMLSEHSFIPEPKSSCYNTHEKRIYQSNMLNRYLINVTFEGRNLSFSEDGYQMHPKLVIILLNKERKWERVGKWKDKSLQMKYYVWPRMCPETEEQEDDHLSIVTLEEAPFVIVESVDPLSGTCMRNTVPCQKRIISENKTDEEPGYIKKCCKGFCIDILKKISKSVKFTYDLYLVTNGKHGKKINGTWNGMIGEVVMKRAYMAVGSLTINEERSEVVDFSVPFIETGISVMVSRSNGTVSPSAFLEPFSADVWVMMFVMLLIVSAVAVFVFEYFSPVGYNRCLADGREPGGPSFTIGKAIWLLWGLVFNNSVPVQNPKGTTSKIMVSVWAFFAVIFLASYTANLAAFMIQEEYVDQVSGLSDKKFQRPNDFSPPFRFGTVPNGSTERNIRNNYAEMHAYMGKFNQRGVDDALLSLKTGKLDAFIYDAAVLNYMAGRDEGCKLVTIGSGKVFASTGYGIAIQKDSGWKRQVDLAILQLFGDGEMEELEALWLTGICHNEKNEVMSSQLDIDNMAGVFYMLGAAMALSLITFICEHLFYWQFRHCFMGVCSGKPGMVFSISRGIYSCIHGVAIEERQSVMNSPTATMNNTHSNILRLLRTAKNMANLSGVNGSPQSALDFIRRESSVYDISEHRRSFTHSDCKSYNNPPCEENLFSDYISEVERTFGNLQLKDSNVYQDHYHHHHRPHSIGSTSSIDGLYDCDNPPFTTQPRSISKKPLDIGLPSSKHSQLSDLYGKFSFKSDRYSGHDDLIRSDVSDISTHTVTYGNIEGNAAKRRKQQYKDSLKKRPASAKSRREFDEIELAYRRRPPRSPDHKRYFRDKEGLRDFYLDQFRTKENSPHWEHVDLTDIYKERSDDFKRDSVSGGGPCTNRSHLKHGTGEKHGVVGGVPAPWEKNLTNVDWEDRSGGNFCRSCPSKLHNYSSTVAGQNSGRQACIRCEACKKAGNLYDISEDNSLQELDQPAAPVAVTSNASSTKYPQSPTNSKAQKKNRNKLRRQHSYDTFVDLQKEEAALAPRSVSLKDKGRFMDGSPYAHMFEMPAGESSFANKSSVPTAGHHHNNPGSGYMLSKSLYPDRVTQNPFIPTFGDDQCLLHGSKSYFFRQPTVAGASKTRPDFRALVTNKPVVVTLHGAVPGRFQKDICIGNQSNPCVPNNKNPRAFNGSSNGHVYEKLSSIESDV
Chain of Glutamate receptor ionotropic, NMDA 2B (Mus musculus) (Q01097 whole entry): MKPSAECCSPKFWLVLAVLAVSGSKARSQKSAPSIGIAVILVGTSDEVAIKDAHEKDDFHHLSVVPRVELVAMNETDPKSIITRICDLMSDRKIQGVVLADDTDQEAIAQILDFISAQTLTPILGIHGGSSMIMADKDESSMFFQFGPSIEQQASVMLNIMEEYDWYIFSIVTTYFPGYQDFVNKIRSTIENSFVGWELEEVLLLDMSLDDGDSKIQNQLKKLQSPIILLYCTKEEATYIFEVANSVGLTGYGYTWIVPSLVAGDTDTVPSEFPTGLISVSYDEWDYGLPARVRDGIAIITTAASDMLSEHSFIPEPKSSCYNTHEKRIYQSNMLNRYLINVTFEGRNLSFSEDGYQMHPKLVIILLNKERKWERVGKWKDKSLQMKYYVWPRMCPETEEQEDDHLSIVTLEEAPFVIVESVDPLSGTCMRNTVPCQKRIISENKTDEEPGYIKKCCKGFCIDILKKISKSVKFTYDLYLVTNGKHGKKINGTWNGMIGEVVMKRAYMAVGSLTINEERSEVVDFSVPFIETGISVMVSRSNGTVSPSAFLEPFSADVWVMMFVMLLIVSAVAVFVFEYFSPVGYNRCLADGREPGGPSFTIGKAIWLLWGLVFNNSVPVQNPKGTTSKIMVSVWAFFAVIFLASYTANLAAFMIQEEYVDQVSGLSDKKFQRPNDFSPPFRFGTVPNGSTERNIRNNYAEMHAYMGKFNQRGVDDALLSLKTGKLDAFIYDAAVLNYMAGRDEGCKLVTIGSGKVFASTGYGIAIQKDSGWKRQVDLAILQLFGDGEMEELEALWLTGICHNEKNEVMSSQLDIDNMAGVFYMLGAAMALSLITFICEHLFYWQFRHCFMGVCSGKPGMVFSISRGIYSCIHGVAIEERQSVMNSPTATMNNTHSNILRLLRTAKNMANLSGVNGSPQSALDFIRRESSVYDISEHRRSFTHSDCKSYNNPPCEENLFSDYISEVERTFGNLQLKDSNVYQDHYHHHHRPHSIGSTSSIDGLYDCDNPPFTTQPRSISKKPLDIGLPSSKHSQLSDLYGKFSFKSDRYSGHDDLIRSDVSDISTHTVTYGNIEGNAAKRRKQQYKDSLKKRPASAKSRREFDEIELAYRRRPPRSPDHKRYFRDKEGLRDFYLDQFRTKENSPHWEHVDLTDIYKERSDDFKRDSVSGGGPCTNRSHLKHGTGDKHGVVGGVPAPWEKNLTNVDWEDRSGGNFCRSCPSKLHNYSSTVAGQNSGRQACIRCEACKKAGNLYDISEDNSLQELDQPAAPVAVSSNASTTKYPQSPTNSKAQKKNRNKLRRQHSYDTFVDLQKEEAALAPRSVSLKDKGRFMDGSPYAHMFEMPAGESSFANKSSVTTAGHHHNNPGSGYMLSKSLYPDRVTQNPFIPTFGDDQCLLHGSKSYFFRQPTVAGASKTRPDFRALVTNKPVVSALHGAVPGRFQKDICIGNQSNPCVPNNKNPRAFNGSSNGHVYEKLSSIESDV

By ED50 is commonly meant the dose at which the effect has come halfway, by size or by number of responders. Take `O=C(C(=O)N1CCC(Cc2ccccc2)CC1)c1c[nH]c2cccc(O)c12`: the ED50 in the assay on Mus musculus [1] turned out to be 52.1 µmol/kg; in the assay with Mus musculus [3], 28.9 µmol/kg. Besides, in assay [2], the Activity turned out to be 24%.
`COc1ccc2c(C(=O)C(=O)N3CCC(Cc4ccccc4)CC3)c[nH]c2c1`: the figures for the 50% effective dose (ED50) in the assay with Mus musculus [1] and in the assay with Mus musculus [3] were 11.9 µmol/kg and 4.68 µmol/kg, respectively.
As a reminder, the Ki is the equilibrium dissociation constant of an inhibitor or competing ligand from its target. In general, IC50 refers to the concentration that gives 50% inhibition. The low end stands for inhibition by little substance, the high end for a need for much substance. Take `O=C(CN1CCC(Cc2ccccc2)CC1)c1c[nH]c2cc(O)ccc12`: in assay [4], the result was inactive. In addition, the Ki in assay [5] is 0.043 µM; in assay [7] it was more than 1 µM. Also, the figures for the ED50 in the assay on Mus musculus [1] and in the assay on Mus musculus [3] were 95.4 µmol/kg and 53.7 µmol/kg, respectively. In assay [6], this molecule gave an IC50 of 0.017 µM. This molecule also displayed an Activity in assay [2] of 92%.
With `COc1ccc2[nH]cc(C(=O)CN3CCC(Cc4ccccc4)CC3)c2c1`, the Activity in assay [2] is 86%.
On to `COc1ccc2[nH]cc(C(=O)CN3CCN(Cc4ccccc4)CC3)c2c1`, for which the ED50 in the assay on Mus musculus [1] came out at 98.7 µmol/kg; with Mus musculus [3], 63.8 µmol/kg.
Consider `COc1cccc2[nH]cc(C(=O)CN3CCC(Cc4ccccc4)CC3)c12`, for which the ED50 in the assay with Mus musculus [1] came out at 32.7 µmol/kg; in the assay with Mus musculus [3], 16.2 µmol/kg. Moreover, the IC50 in assay [6] was 0.324 µM. Further, the Activity in assay [2] came out at 82%.
In the case of `COc1ccc2c(C(=O)CN3CCC(Cc4ccccc4)CC3)c[nH]c2c1`, the 50% effective dose (ED50) in the assay with Mus musculus [1] was 67.8 µmol/kg; in the assay on Mus musculus [3] it was 30.1 µmol/kg. Further, the Activity in assay [2] came out at 4%.
The like results for `COc1cccc2[nH]cc(C(=O)C(=O)N3CCC(Cc4ccccc4)CC3)c12` were, in that order, more than 100 µmol/kg, 76.7 µmol/kg and 14%.
The like results for `COc1cccc2c(C(=O)C(=O)N3CCC(Cc4ccccc4)CC3)c[nH]c12` were, in that order, 51.4 µmol/kg, 27.4 µmol/kg and 33%.
In assay [7], `O=C(C(=O)N1CCC(Cc2ccccc2)CC1)c1c[nH]c2ccc(O)cc12` registered an inhibition constant Ki of more than 1 µM.
With `COc1cccc2c(C(=O)CN3CCC(Cc4ccccc4)CC3)c[nH]c12`, the figures for the ED50 in the assay with Mus musculus [1] and in the assay on Mus musculus [3] were 80.3 µmol/kg and 35.8 µmol/kg, respectively. The molecule also gave an IC50 in assay [6] of 2.91 µM. Further, the Activity in assay [2] was 62%.
With `O=C(CN1CCC(Cc2ccccc2)CC1)c1c[nH]c2ccc(O)cc12`, the outcome in assay [4] was Active. In addition, the Ki in assay [5] was 0.0765 µM; in assay [7] it was more than 1 µM.
For `O=C(CN1CCC(Cc2ccccc2)CC1)c1c[nH]c2cccc(O)c12`, the ED50 is 68.1 µmol/kg with Mus musculus [1] and 13.7 µmol/kg in the assay with Mus musculus [3]. Further, the 50% inhibitory concentration (IC50) in assay [6] was found to be 6.64 µM. In assay [2], this molecule registered an Activity of 77%.
The like results for `O=C(C(=O)N1CCC(Cc2ccccc2)CC1)c1c[nH]c2c(O)cccc12` were, in that order, 80.5 µmol/kg, 36.2 µmol/kg, 1.99 µM and 79%.
Consider `COc1ccc2[nH]cc(C(=O)C(=O)N3CCC(Cc4ccccc4)CC3)c2c1`, for which the Activity in assay [2] turned out to be 9%.
As to `O=C(C(=O)N1CCC(Cc2ccccc2)CC1)c1c[nH]c2cc(O)ccc12`, the ED50 stood at 84.4 µmol/kg in the assay with Mus musculus [1] and 38.9 µmol/kg in the assay with Mus musculus [3]. The same molecule came in with an IC50 in assay [6] of 0.022 µM. In assay [2], this molecule had an Activity of 92%. Moreover, the Ki in assay [7] is more than 1 µM.
Take `O=C(CN1CCC(Cc2ccccc2)CC1)c1c[nH]c2c(O)cccc12`: the ED50 was more than 100 µmol/kg in the assay with Mus musculus [1] and 53.8 µmol/kg in the assay on Mus musculus [3]. Also, the half-inhibitory concentration (IC50) in assay [6] was found to be 7.14 µM. The Activity in assay [2] was determined as 72%.
The molecule `O=C(CN1CCN(Cc2ccccc2)CC1)c1c[nH]c2ccccc12` returned an Activity in assay [2] of 14%.
Take `O=C(CN1CCN(Cc2ccccc2)CC1)c1c[nH]c2ccc(O)cc12`: the results for the Ki in assay [5] and in assay [7] were 0.557 µM and 0.437 µM, respectively. Also, the ED50 in the assay on Mus musculus [1] was more than 100 µmol/kg; in the assay with Mus musculus [3] it was 44.9 µmol/kg. Also, the Activity in assay [2] is 27%.
